Experimental data reported in publication PMC10839871 (Heliyon, 2024).
Like-named read-outs stand apart in the source and are kept apart here.

What was measured:
[1] = system: Pseudomonas aeruginosa; assay: MIC / bacterial growth, broth microdilution; assay type: cell-based; conditions: standard antibiotic
Summary of the method: (§1)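 Ampicillin (10 to 0.078125 mg/mL) as reference in Mueller–Hinton broth microdilution. Wells inoculated with fresh overnight suspension adjusted to OD600 0.6; uninoculated and drug-free growth controls included. Incubated 18 h at 37 °C, aerobic, shaking at 150 rpm. Growth checked visually and spectrophotometrically. MIC taken as lowest concentration preventing visible growth. Triplicate.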

[2] = system: Staphylococcus aureus; assay: MIC / bacterial growth, broth microdilution; assay type: cell-based; conditions: standard antibiotic
Summary of the method: as §1

[3] = system: Enterococcus faecalis; assay: MIC / bacterial growth, broth microdilution; assay type: cell-based; conditions: standard antibiotic
Summary of the method: as §1

[4] = ABTS assay
[5] = ref 27 (Djouahri et al., 2015); cited from earlier work
[6] = DPPH free radical scavenging assay
[7] = Ferric reducing antioxidant power
[8] = target: Porcine pancreatic elastase (Sus scrofa, UniProt P00772); assay: Anti-elastase activity; assay type: biochemical
Sequence of Porcine pancreatic elastase (P00772 27-266): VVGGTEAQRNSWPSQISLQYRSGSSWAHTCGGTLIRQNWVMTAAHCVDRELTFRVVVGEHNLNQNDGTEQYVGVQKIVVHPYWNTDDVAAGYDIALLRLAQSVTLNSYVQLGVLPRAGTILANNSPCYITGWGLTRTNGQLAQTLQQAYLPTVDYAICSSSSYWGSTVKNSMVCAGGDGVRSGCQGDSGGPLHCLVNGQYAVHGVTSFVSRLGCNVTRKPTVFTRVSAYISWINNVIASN
Summary of the method: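 Porcine pancreatic elastase stock at 3.33 mg/mL in sterile water. Test sample (3–0.046 mg/mL), Tris–HCl buffer (pH 8) and enzyme pre-incubated 15 min. N-succinyl-Ala-Ala-Ala-p-nitroanilide substrate (1.6 mM solution) added, then 20 min at 37 °C. A400 read immediately. Inhibition % from blank-corrected sample versus buffer+enzyme absorbance. EGCG positive control. Run in triplicate, mean ± SD.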

For CC1(C)S[C@@H]2[C@H](NC(=O)[C@H](N)c3ccccc3)C(=O)N2[C@H]1C(=O)O [ampicillin], the “Concentration that completely inhibited the bacterial growth” value [1] was 0.3125 mg/mL, the “Concentration that completely inhibited the bacterial growth” value [2] was 0.3125 mg/mL and the “Concentration that completely inhibited the bacterial growth” value [3] was 0.3125 mg/mL.
In the case of O=C1O[C@H]([C@@H](O)CO)C(O)=C1O [Ascorbic acid], the “ABTS IC50” value [4] is reported as 21.7 ± 0.29 µg/mL.
In the case of COc1ccc(O)c(C(C)(C)C)c1 [BHA], the “DPPH IC50” value [5] is given as 24.73 ± 0.11 µg/mL.
For O=c1c(O)c(-c2ccc(O)c(O)c2)oc2cc(O)cc(O)c12 [Quercetin], the “DPPH IC50” value [6] was 5.36 ± 0.25 µg/mL and the FRAP [7] was 16.60 ± 0.64 mM of FeSO4/g Extract.
For O=C(O[C@@H]1Cc2c(O)cc(O)cc2O[C@@H]1c1cc(O)c(O)c(O)c1)c1cc(O)c(O)c(O)c1 [EGCG, epigallocatechin gallate], the “Elastase IC50” value [8] was 92.00 ± 3.1 µg/mL.
In the case of Cc1cc(C(C)(C)C)c(O)c(C(C)(C)C)c1 [BHT], the “DPPH IC50” value [5] is listed as 33.89 ± 0.16 µg/mL.
